In ChEMBL document CHEMBL1155327, “2,4-Diamino-quinazolines as inhibitors of beta-catenin/Tcf-4 pathway: Potential treatment for colorectal cancer” (Bioorg Med Chem Lett, 2009):
In brackets after ≈: the same amount, converted by molar mass.

What was measured:
[1] = molecular target: Catenin beta-1 (Homo sapiens) (UniProt P35222); test: Inhibition of Beta-catenin/Tcf-4 pathway in human Tcf22C11 cell assessed as inhibition of reporter activity by cell-based reporter assay
[2] = Cytotoxicity against human SV5A8 cells; assay type: functional, cell-based
Method in brief: (§1)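 Reporter cell lines 22C11 and 33.13 with control line 5A8; IC50 from means of at least two experiments; toxicity flagged as the minimal dose where cell killing appeared by Renilla luciferase signal.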

[3] = molecular target: Catenin beta-1 (Homo sapiens) (UniProt P35222); test: Inhibition of Beta-catenin/Tcf-4 pathway in human Tcf 33.13 cell assessed as inhibition of reporter activity by cell-based reporter assay
[4] = Inhibition of […]/Tcf-4 pathway in human Tcf22C11 cell assessed as inhibition of reporter activity by cell-based reporter assay; assay type: functional
Method in brief: as §1

[5] = Inhibition of […]/Tcf-4 pathway in human Tcf 33.13 cell assessed as inhibition of reporter activity by cell-based reporter assay; assay type: functional
Method in brief: as §1

[6] = Ratio of Drug level in tumor to mouse plasma at 50 mg/kg, po
Method in brief: (§2)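 Tumour-bearing nude mice (n = 4) given one oral dose (50 or 200 mg/kg); plasma and tumour drug concentrations (ng/mL) measured 8 h after dosing; tumour/plasma ratio calculated from these.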

[7] = Plasma concentration in nude mouse at 50 mg/kg, po after 8 hrs; assay type: ADME, organism-based; set-up: dose 50 mg/kg, route oral
Method in brief: as §2

[8] = Drug level in tumor of nude mouse bearing HT29 or HCT116 cells at 50 mg/kg, po after 8 hrs; assay type: ADME, organism-based, Neoplasm, HCT-116; set-up: dose 50 mg/kg, route oral; conditions: read-out: Ct
Method in brief: as §2

[9] = Oral bioavailability in mouse at 25 mg/kg; assay type: ADME, organism-based; conditions: in vivo
Method in brief: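 Female nude mice dosed orally at 25 mg/kg; oral bioavailability (%) determined from pharmacokinetic study.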

[10] = system: HT-29; test: Antitumor activity against human HT-29 cells xenografted in nude mouse assessed as tumor growth inhibition at 200 mg/kg, po after 17 days; assay type: functional; conditions: HT-29, 408 h, read-out: TGI
Method in brief: (§3)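 Nude mice carrying subcutaneous HT29 or HCT116 tumours; oral dosing at 25, 50, 100 or 200 mg/kg once daily for 17 days; tumour volume measured; growth inhibition assessed at end of treatment.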

[11] = system: HCT-116; test: Antitumor activity against human HCT116 cells xenografted in nude mouse assessed as tumor growth inhibition at 200 mg/kg, po after 17 days; assay type: functional; conditions: HCT-116, 408 h, read-out: TGI
Method in brief: as §3

[12] = Aqueous solubility at pH 7.4; assay type: physicochemical
Method in brief: (§4)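 Water solubility measured in µg/mL at pH 7.4 and at pH 3.0.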

[13] = Aqueous solubility at pH 3; assay type: physicochemical
Method in brief: as §4

[14] = Plasma concentration in mouse at 200 mg/kg, po after 8 hrs; assay type: ADME, organism-based; set-up: dose 200 mg/kg, route oral
Method in brief: as §2

[15] = Drug level in tumor of nude mouse bearing HT29 or HCT116 tumor at 200 mg/kg, po after 8 hrs; assay type: ADME, organism-based, Neoplasm; set-up: dose 200 mg/kg, route oral; conditions: read-out: Ct
Method in brief: as §2

[16] = Ratio of Drug level in tumor to mouse plasma at 200 mg/kg, po
Method in brief: as §2

IC50 [1] [µM] | IC50 [3] [µM] | SMILES | IC50 [2] [µM] | further results
0.96 | 0.85 | Cc1ccc2c(NCc3ccc(NC(=O)C4CCN(Cc5ccccc5)CC4)cc3)nc(N3CCC(N4CCCC4)CC3)nc2c1 | > 8.09 | –
> 20 | > 20 | Cc1ccc2c(NCc3ccc(NC(=O)C4CCN(Cc5ncc[nH]5)CC4)cc3)nc(N(C)C)nc2c1 | > 20 | –
1.92 | 1.67 | Cc1ccc2c(NCc3ccc(NC(=O)C4CCN(C)CC4)cc3)nc(N(C)C)nc2c1 | > 17.3 | –
0.52 | 0.45 | COc1ccc(CN2CCC(C(=O)Nc3ccc(CNc4nc(N(C)C)nc5cc(C)ccc45)cc3)CC2)cc1 | > 6.18 | –
– | – | Cc1ccc2c(NCc3ccc(NC(=O)C4CCN(Cc5ccc(Cl)cn5)CC4)cc3)nc(N(C)C)nc2c1 | > 5.4 | IC50 [4]: 0.57 µM; IC50 [5]: 0.41 µM
0.66 | 0.79 | Cc1ccc2c(NCc3ccc(NC(=O)C4CCN(Cc5ccccc5)CC4)cc3)nc(N3CCCC3)nc2c1 | > 7.79 | –
1 | 0.8 | Cc1ccc2c(NCc3ccc(NC(=O)C4CCN(Cc5ccccc5)CC4)cc3)nc(N3CCC3)nc2c1 | > 8.5 | –
0.39 | 0.32 | Cc1ccc2c(NCc3ccc(NC(=O)C4CCN(Cc5ccc(Cl)cc5)CC4)cc3)nc(N(C)C)nc2c1 | > 3.18 | –
0.75 | 0.81 | Cc1ccc2c(NCc3ccc(NC(=O)C4CCN(C5CCCCC5)CC4)cc3)nc(N(C)C)nc2c1 | > 8.32 | –
0.22 | 0.19 | Cc1ccc2c(NCc3ccc(NC(=O)C4CCN(Cc5ccc(F)cc5)CC4)cc3)nc(N(C)C)nc2c1 | > 4.82 | Ratio [6]: 220; concentration at 8 h [7]: 440 ng/mL; concentration at 8 h [8]: 70300 ng/mL; bioavailability [9]: 46%
0.65 | 0.96 | Cc1ccc2c(NCc3ccc(NC(=O)C4CCN(CC(C)C)CC4)cc3)nc(N(C)C)nc2c1 | > 10.5 | –
1.38 | 1.13 | CCNc1nc(NCc2ccc(NC(=O)C3CCN(Cc4ccccc4)CC3)cc2)c2ccc(C)cc2n1 | > 2.14 | –
0.33 | 0.35 | Cc1ccc2c(NCc3ccc(NC(=O)C4CCN(Cc5cccc(F)c5)CC4)cc3)nc(N(C)C)nc2c1 | > 4.17 | –
1.47 | 1.17 | CCCCN1CCC(C(=O)Nc2ccc(CNc3nc(N(C)C)nc4cc(C)ccc34)cc2)CC1 | > 10.5 | –
0.52 | 0.21 | Cc1ccc2c(NCc3ccc(NC(=O)C4CCN(Cc5ccc(F)cc5Cl)CC4)cc3)nc(N(C)C)nc2c1 | > 5.91 | –
0.74 | 0.76 | Cc1ccc2c(NCc3ccc(NC(=O)C4CCN(Cc5ccccc5)CC4)cc3)nc(N(C)C)nc2c1 | > 7.05 | inhibition in vivo at 200 mg/kg [10]: 20%; inhibition in vivo at 200 mg/kg [11]: 20%; solubility [12]: 43 µg/mL (≈ 84.5 µM); solubility [13]: > 100 µg/mL; bioavailability [9]: 41%; concentration at 8 h [14]: 2970 ng/mL; concentration at 8 h [15]: 90700 ng/mL; Ratio [16]: 40
0.47 | 0.5 | Cc1ccc(CN2CCC(C(=O)Nc3ccc(CNc4nc(N(C)C)nc5cc(C)ccc45)cc3)CC2)cc1 | > 4.15 | –
1.58 | 1.32 | Cc1ccc2c(NCc3ccc(NC(=O)C4CCN(Cc5ccccc5)CC4)cc3)nc(N3CCN(C)CC3)nc2c1 | > 17.7 | –
1.92 | 1.46 | Cc1ccc2c(NCc3ccc(NC(=O)C4CCN(Cc5ccccc5)CC4)cc3)nc(N3CCN[C@@H](C)C3)nc2c1 | > 8.86 | –
1.26 | 1.12 | CCN1CCN(c2nc(NCc3ccc(NC(=O)C4CCN(Cc5ccccc5)CC4)cc3)c3ccc(C)cc3n2)CC1 | > 13 | –
0.6 | – | CNc1nc(NCc2ccc(-c3ccccc3C(=O)OC)cc2)c2ccccc2n1 | – | –
1.04 | 0.96 | Cc1ccc2c(NCc3ccc(NC(=O)C4CCN(Cc5ccccc5)CC4)cc3)nc(N3CCCCCC3)nc2c1 | > 6.88 | –
1.41 | 1.31 | Cc1ccc2c(NCc3ccc(NC(=O)C4CCN(Cc5ccccc5)CC4)cc3)nc(N(C)CCCN(C)C)nc2c1 | > 8.62 | –
2.27 | 2.12 | Cc1ccc2c(NCc3ccc(NC(=O)C4CCN(Cc5ccccc5)CC4)cc3)nc(N3CCNC(CCO)C3)nc2c1 (configuration not stated) | > 8.42 | –
2.26 | 1.44 | Cc1ccc2c(NCc3ccc(NC(=O)C4CCN(Cc5ccccc5)CC4)cc3)nc(N(C)CCN(C)C)nc2c1 | > 8.83 | –
0.76 | 0.85 | Cc1ccc2c(NCc3ccc(NC(=O)C4CCN(C(=O)OC(C)(C)C)CC4)cc3)nc(N(C)C)nc2c1 | > 4.82 | –
0.53 | 0.32 | Cc1ccc2c(NCc3ccc(NC(=O)C4CCN(Cc5ccccc5F)CC4)cc3)nc(N(C)C)nc2c1 | > 6.67 | –
1.83 | 1.93 | Cc1ccc2c(NCc3ccc(NC(=O)C4CCN(Cc5ccco5)CC4)cc3)nc(N(C)C)nc2c1 | > 20 | –
– | – | Cc1ccc2c(NCc3ccc(NC(=O)C4CCN(Cc5ccncc5)CC4)cc3)nc(N(C)C)nc2c1 | > 8.07 | IC50 [4]: 1.18 µM; IC50 [5]: 0.9 µM
